GLD-1 RNA inh: GLD-1-TGE RNA interaction inhibition (C. elegans); AID 2280; purified GLD-1 + fluorescein TGE RNA, fluorescence polarization; inhibition, % at 5.96 µM; Q17339; hit rate 0.44% among 320,000;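 active = percent inhibition above a per-plate cutoff, the plate mean of test compounds plus 3 SD, cut at about 30% in these data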;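 also: 0% = DMSO wells with GLD-1 and probe and 100% = wells lacking GLD-1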
EBV gp42 inh: EBV gp42 inhibition | Fluorescence polarization binding assay, mP read-out | inhibition, % (tested at 21.74 µM) | hit rate 0.42% among 220,000 | AID 1085; in the data active = inhibition above about 50%
MEX-5 binding: C. elegans MEX-5 TCR-2 RNA binding activity | MEX-5/FITC-TCR2 RNA binding, fluorescence polarization; active compounds read low | activity score (negative = inhibition of binding), % at 10 µM | hit rate 0.38% among 300,000 | AID 1832;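 active = inhibition past about -25% in most replicates, and total fluorescence under double the plate's negative control median, limit read from the data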;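 also: 0% = DMSO and -100% = 5 µM competing unlabeled TCR2 RNA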
Target sequence (Q9XUB2 whole entry, looked up): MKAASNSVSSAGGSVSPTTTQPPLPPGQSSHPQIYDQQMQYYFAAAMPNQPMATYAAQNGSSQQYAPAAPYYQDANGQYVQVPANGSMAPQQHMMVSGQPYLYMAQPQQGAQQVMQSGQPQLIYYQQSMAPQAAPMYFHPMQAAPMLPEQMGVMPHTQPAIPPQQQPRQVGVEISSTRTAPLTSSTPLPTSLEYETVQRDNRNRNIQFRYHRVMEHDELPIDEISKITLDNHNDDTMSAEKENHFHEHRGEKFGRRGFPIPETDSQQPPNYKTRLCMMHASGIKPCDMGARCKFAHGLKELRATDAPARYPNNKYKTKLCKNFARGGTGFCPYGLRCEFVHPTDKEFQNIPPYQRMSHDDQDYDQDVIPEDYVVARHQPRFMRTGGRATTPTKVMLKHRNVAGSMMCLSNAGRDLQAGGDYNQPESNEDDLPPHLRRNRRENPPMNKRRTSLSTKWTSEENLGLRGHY
Bcl-xL primary: blocks human Bcl-xL binding to Bim BH3 peptide; Q07817; GST-Bcl-xL / FITC-Bim BH3 peptide fluorescence polarization; inhibition, % at 10.9 µM; hit rate 0.7% among 320,000;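 active = inhibition above the mean of all tested compounds plus 3 SD, cutoff set per campaign, cut at about 30% in these data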;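 also: 0% = DMSO wells and 100% = unlabeled Bim-BH3 peptide competitor; inhibitors lower millipolarization by displacing the labeled peptide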
Target sequence (Q07817 whole entry, looked up): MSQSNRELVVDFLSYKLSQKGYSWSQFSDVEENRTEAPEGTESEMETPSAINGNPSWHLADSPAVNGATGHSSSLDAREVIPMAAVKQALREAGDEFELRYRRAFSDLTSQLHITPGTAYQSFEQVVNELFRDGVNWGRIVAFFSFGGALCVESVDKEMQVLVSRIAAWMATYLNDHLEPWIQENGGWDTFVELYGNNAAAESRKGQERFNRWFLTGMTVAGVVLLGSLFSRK
IMP-1 inhibitor: inhibitors of Pseudomonas aeruginosa IMP-1 metallo-beta-lactamase | AID 1556 | hit rate 0.45% among 290,000 | purified IMP-1, nitrocefin hydrolysis, epi-absorbance fluorescence | inhibition, % at 5.6 µM;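 active = inhibition above the mean plus 3 SD of all compounds in the same screening run, cut at about 4.5% in these data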;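 also: 0% = IMP-1 with DMSO and 100% = DMSO wells lacking enzyme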
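System: purified recombinant IMP-1 beta-lactamase. Medium: Zinc- and detergent-supplemented HEPES buffer, pH 7.1. Compound: one 5.6 µM dose […]. Schedule: 15 min preincubation plus 25 min reaction at 25 °C. Technique: Epi-absorbance fluorescence, 480 nm excitation, 530 nm emission.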
VIM-2 inh: inhibitors of Pseudomonas aeruginosa VIM-2 metallo-beta-lactamase; purified VIM-2, nitrocefin hydrolysis, epi-absorbance fluorescence; inhibition, % at 5.6 µM; hit rate 0.89% among 290,000; AID 1527;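 active = inhibition above the mean of all tested compounds plus 3 SD, cutoff set per screening run, cut at about 7.5% in these data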;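 also: red hydrolysis product quenches plate fluorescence so inhibitors raise well fluorescence; 0% = enzyme with DMSO and 100% = DMSO without enzyme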
* = called active by the depositor; . = no result shown. In the library only some 2.2% were active in any assay of this set; here they are far more common.

SMILES | GLD-1 RNA inh | EBV gp42 inh | MEX-5 binding | Bcl-xL primary | IMP-1 inhibitor | VIM-2 inh
Cc1cccc(NC(=O)COC(=O)c2cccc3c2C(=O)c2ccccc2C3=O)c1C | 1.4 | 1.6 | 1.0 | 16.4 | -1.1 | -0.5
Cc1c(C)c2c(OCC(=O)N[C@@H](CC(C)C)C(=O)O)cc3c(c2oc1=O)CCC(C)(C)O3 | . | . | -0.5 | . | -0.4 | 2.1
O=C(O)c1cccc2c1C(=O)c1cccc3snc-2c13 | 2.8 | 11.0 | -3.0 | 18.8 | -1.9 | 8.3*
COc1cc(CN2CCN(c3cccc(C)c3C)CC2)cc(OC)c1O | 7.0 | 111.2* | -1.1 | 3.1 | -0.8 | -0.4
Cc1cc(O)cc2c1C(=O)/C(=C/c1ccco1)O2 | 49.9* | . | -42.2* | 62.9* | -1.1 | -0.7
CCOC(=O)CSc1nc2sc3c(c2c(=O)n1-c1ccc(OC)cc1)CCN(C)C3 | . | . | 0.4 | . | -3.0 | -1.2
NC(=O)c1nsc(C(=O)N(Cc2cccnc2)C(C(=O)NCc2ccc(F)cc2)c2ccc(F)cc2)c1N (stereo not drawn) | -6.1 | . | 1.2 | -1.9 | -1.0 | -1.8
Cc1nc2nc(-c3cccs3)cn2nc1C | 72.4* | 68.4* | -10.9 | 105.6* | -1.3 | 0.8
CN(C)c1ccc(NC(=O)C(=O)C2C(=O)Nc3ccccc32)cc1 (stereo not drawn) | 1.0 | -12.8 | -2.5 | 5.0 | -1.8 | -1.4
Cn1c(C(=O)NCCCN2CCc3ccccc3C2)cc2c(=O)n(C)c3ccccc3c21 | 6.1 | -15.9 | 1.3 | 5.5 | -3.1 | 9.8*
CC1=CC(C)(C)N(S(=O)(=O)c2ccc(C)cc2)c2cc(C)ccc21 | 7.4 | -14.2 | 2.2 | -2.0 | -1.1 | -3.5
O=C(NC(=S)Nc1nc(-c2ccc(Br)cc2)cs1)c1ccco1 | 0.1 | -9.7 | -1.8 | 4.2 | -2.3 | -4.7
Cc1ccc2c(c1)c1c3n2CCN(C(=O)CN2CCN(C)CC2)C3CCC1 (stereo not drawn) | 3.8 | -8.1 | -1.9 | 1.7 | -0.6 | 3.1
CN(C(=O)c1ccc(NC(=O)C2CCN(C(=O)OC(C)(C)C)CC2)cc1)C1CCC1 | 1.6 | . | . | . | . | .
O=C(CSc1nnnn1C1CCCC1)N1CCCc2ccccc21 | 3.7 | -0.2 | 0.3 | -0.8 | -0.5 | -1.1
Cc1ccc(Nc2cc(C)c(O)c(C)c2)cc1 | -0.2 | . | 2.5 | 17.2 | -6.0 | 1.0
COC(=O)CCC(=O)Nc1ccc(S(=O)(=O)Nc2nc(C)cc(C)n2)cc1 | 3.2 | . | -0.9 | 3.0 | 4.8* | -0.3
CNC(=O)/C(C#N)=C/c1c(N2CCCCCC2)nc2ccccn2c1=O | -22.9 | . | 1.1 | -6.8 | -1.7 | 8.1*
COc1ccc(NC(=O)CSc2ccc3c(c2)OCCO3)cc1S(N)(=O)=O | -3.9 | . | . | . | . | .
COc1ccc(/C=N/Nc2cc(=O)n(C)c(=O)n2C)cc1OC | 1.3 | -1.7 | -0.4 | 1.6 | -3.7 | 1.6
Cc1ccn2c(=O)nc(SCC(=O)Nc3cc(C)on3)nc2c1 | 4.8 | . | -25.5* | 9.2 | . | .
Cc1ccc(C)c(N2CCN(C(=O)c3ccc(NC4=NC5CS(=O)(=O)CC5S4)cc3)CC2)c1 (stereo not drawn) | 0.4 | . | -2.5 | 0.5 | -1.3 | -3.0
CC(NCc1cccnc1)c1ccccc1 (stereo not drawn) | -3.8 | . | 0.7 | 3.8 | -4.2 | -1.4
CCOc1ccc(C(=O)NCC(=O)N2CCC3CCCCC3C2)cc1OCC (stereo not drawn) | -1.9 | . | 1.0 | 2.5 | -5.7 | -5.7
COc1ccc(CCNC(=O)COc2ccc3c(C)cc(=O)oc3c2)cc1OC | 3.7 | . | -0.2 | 2.9 | -1.3 | -2.6
SMILES | GLD-1 RNA inh | EBV gp42 inh | MEX-5 binding | Bcl-xL primary | IMP-1 inhibitor | VIM-2 inh
O=C(O)CCNc1ccc(NCCC(=O)O)c2c1C(=O)c1ccccc1C2=O | 77.4* | . | -54.6* | 114.4* | 0.3 | 3.8
Cc1ccc(-n2c(-c3cccc(C)c3)n[nH]c2=S)cc1 | 3.8 | -13.6 | 1.7 | 3.9 | -4.1 | -0.1
CCn1ccnc1CN(C)C(=O)C1CCC(=O)N(Cc2cccc(C(F)(F)F)c2)C1 (stereo not drawn) | 1.4 | . | 2.0 | 3.1 | -0.8 | -0.9
CCOc1ccc(NC(=O)Nc2ccc(Cc3ccncc3)cc2)cc1 | 6.2 | -17.3 | 0.2 | 35.8* | -2.9 | -1.5
CC(=O)c1ccc(S(=O)(=O)Nc2ccccc2C(=O)NC2CC2)cc1 | 6.0 | . | . | 3.0 | . | .
O=C1NC(=O)N(Cc2ccccc2)C1=O | 29.6 | . | -0.9 | 56.6* | -0.2 | 0.3
Cc1nc2c3ccccc3nc(NNC(=O)CCC(=O)NCCC(C)C)n2n1 | -3.5 | -7.1 | -4.3 | 5.4 | -3.8 | -3.2
O=C1c2ccccc2C(=O)c2[nH]c(=O)[nH]c21 | 4.8 | . | -55.4* | 16.7 | -3.9 | 0.3
Cc1ccc(-n2nc3c(=O)n(CCCC(=O)NCCN4CCN(C)CC4)nc(C)c3c2C)cc1 | -18.3 | . | -3.3 | -13.4 | 4.9* | 1.7
C(=N\Nc1nncc2ccccc12)/c1ccccn1 | -3.4 | . | 19.6 | 1.4 | 6.5* | 0.8
Cc1cccc(N2CCN(CC(=O)Nc3ccc(S(=O)(=O)N4CCOCC4)cc3)CC2)c1C | 0.8 | . | -1.7 | -4.3 | 4.5* | 1.9
Cc1cc(OCC(=O)N2CCOCC2)cc2oc(=O)c3ccccc3c12 | 3.0 | -4.4 | -0.7 | -2.2 | -1.8 | 9.5*
CC1CCN(C(=O)COC(=O)CCCN2C(=O)c3cccc4cccc(c34)C2=O)CC1 | . | . | 0.0 | . | -0.2 | 1.6
CN=C(c1ccco1)n1c(=S)nc(-c2ccco2)n(C)c1=S | 9.3 | 7.2 | -1.9 | 33.4* | 0.2 | -3.2
COc1ccc(S(=O)(=O)Nc2cc(SCC(=O)O)c(O)c3ccccc23)cc1 | 6.5 | . | -53.1* | 25.2 | 2.6 | 6.1
C=CCSc1nnc(N2C(=O)C(O)=C(C(=O)c3ccco3)C2c2ccccc2F)s1 (stereo not drawn) | 24.5 | . | -35.3* | 26.9 | -0.5 | 0.2
COc1ccc(C(=O)Nc2ccc(N3CCN(Cc4ccccc4)CC3)cc2)cc1 | 3.0 | 3.5 | -2.4 | 1.0 | -2.1 | -1.5
O=C(CN1C(=O)/C(=C/c2ccco2)SC1=S)Nc1ccc(C(=O)O)c(O)c1 | 3.7 | . | -27.6* | 28.2 | 7.2* | -2.0
Cn1cc(/C=C2/SC(=O)N(CC(=O)Nc3ccc4c(c3)OCO4)C2=O)c2ccccc21 | 1.9 | -49.8 | -3.9 | 3.0 | -1.2 | -0.9
CCN(CC(=O)Nc1c(F)cccc1F)C(=O)c1ccc2ccccc2n1 | -5.6 | . | 0.8 | 2.9 | . | .
CCn1cnc2scc(-c3ccccc3)c2c1=O | 5.3 | -9.7 | 2.0 | -0.4 | -2.8 | -1.9
O=C(c1cnn2c(C(F)(F)F)cc(-c3cccs3)nc12)N1CCN(C(c2ccccc2)c2ccccc2)CC1 | 2.4 | -7.7 | 0.7 | 85.1* | -3.6 | -2.9
O=C(c1cc(-c2cccnc2)nc2ccccc12)N1CCN(S(=O)(=O)c2cccs2)CC1 | 1.2 | . | . | -3.5 | . | .
CNC(=O)c1c[nH]c2ccc(S(=O)(=O)Nc3cccc(SC)c3)cc2c1=O | . | . | 1.3 | . | -1.0 | 0.2
OCCNCCNCc1ccc(-c2ccccc2)cc1 | 0.2 | -8.9 | -2.9 | 0.4 | -1.6 | 9.3*
O=C(CSc1cccc2cccnc12)OCC(=O)c1ccc(Br)cc1 | -4.7 | -16.7 | -0.9 | 4.2 | 5.3* | 0.1

From PubChem BioAssay
